Test results from the array DNA melting data of Ke et al. (doi:10.1101/2024.01.08.574731).

Columns and labels:
[1] = melting temperature; fluorescence melt of hairpins on a sequencing array, two-state fit, raised by 9.35 °C to match UV melts; settings: sodium 0.088 M
Summary of the method: (§1)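 Hairpins were imaged by Cy3 fluorescence on a sequenced MiSeq flow cell with annealed Cy3 and quencher oligos, in 50 mM Na-HEPES pH 8.0, 25 mM NaCl, in 2.5 °C steps up to 60 °C. Bootstrapped two-state fits of normalised signals gave melting temperature and folding enthalpy. Four replicates were combined by inverse variance, and fitted temperatures were raised by 9.35 °C to match UV melts.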

[2] = folding enthalpy; higher = less favourable; fluorescence melt of hairpins on a sequencing array, two-state fit; settings: sodium 0.088 M
Summary of the method: as §1

Row | Sequence | Tm [1] [°C] | folding enthalpy [2] [kcal/mol]
1 | GTTTTCGAAAGAAACAAC ((((((....)))..))) | 26.6 | -11.7
2 | GTTGCCCGAAAGGGAAAC (((.(((....))).))) | 56.4 | -32.2
3 | GTGGTAGGAAACTATCAC (((.(((....))).))) | 44.4 | -28.4
4 | GCATTACGAAAGTACTGC (((.(((....))).))) | 46.4 | -36.5
5 | GCATAGCGAAAGCTCAGC ((..(((....)))..)) | 30.6 | -14.3
6 | GATCACCCACGTGATC ((((((....)))))) | 56.5 | -47
7 | GATCTTGAGCAAGATC ((((((....)))))) | 44.4 | -33.5
8 | GCGTACGGAAACGTGTGC ((..(((....)))..)) | 44.7 | -29.1
9 | GGGGTCGGAAACGGCCTC (.((.((....)).)).) | 51.5 | -26.4
10 | GAATCCCGAAAGGGCTTC (((.(((....))).))) | 41.9 | -19.1
11 | GCGAATGGAAACATCCGC (((.(((....))).))) | 45.4 | -23.1
12 | GCGGTATCCGC ((((...)))) | 54.9 | -24
13 | GTGCCAGGAAACTGACAC (((.(((....))).))) | 47.5 | -35.5
14 | GGCAGGACGAAAGTCGCC (((..(((....)))))) | 55.4 | -38.2
15 | GAGCGCGGAAACGCACCC (.(.(((....))).).) | 31.7 | -7.47
16 | CGACAGAAATGTCG (((((....))))) | 52.9 | -26.1
17 | CGCGGACAATTCCGCG ((((((....)))))) | 62.2 | -30.5
18 | GAGGCTGCGAAAGCACTC (((..(((....)))))) | 34.3 | -11.2
19 | AGGAGGAAACTCCT (((((....))))) | 45 | -18.3
20 | GAAAGGCGAAAGCCATTC (((.(((....))).))) | 41.4 | -16.5
21 | GTCGGACGAAAGTCAGAC (((.(((....))).))) | 59.3 | -39.9
22 | GTGCGCGGAAACGCGTAC ((.((((....)))).)) | 65.5 | -20.1
23 | GAATGGAAACATTC (((((....))))) | 40.6 | -24.9

Row | Sequence | Tm [1] [°C] | folding enthalpy [2] [kcal/mol]
24 | GCAACTGGAAACAGTTAC (.(((((....))))).) | 36.3 | -14.5
25 | GTCTCCGAAAGGAACGAC ((((((....)))..))) | 36.3 | -23.5
26 | GCTGTCGAAAGACCCAGC ((((((....)))..))) | 34.8 | -15.9
27 | GCTACGCGAAAGCCTGGC ((.(.((....)).).)) | 34.4 | -13.4
28 | GCTGCAGGAAACTGCGGC ((.((((....)))).)) | 61.6 | -41.5
29 | GAGTGCGAAAGCAACCTC ((((((....)))..))) | 37.7 | -13.5
30 | GATCCCGGTCGGGATC ((((((....)))))) | 66.1 | -35.5
31 | GCTGCAGGAAACTGTGGC ((..(((....)))..)) | 46.5 | -25.8
32 | GCTCCGACGAAAGTCAGC (((..(((....)))))) | 32.2 | -13.3
33 | GCGGGGCCGAAAGGCCGC (((..(((....)))))) | 59.6 | -10.2
34 | AACTGGAAACAGTT (((((....))))) | 38.8 | -16.8
35 | GCCTACCGAAAGGTGGC (((.(((....)))))) | 57 | -25.4
36 | GAGCGAGGAAACTTGCTC ((((.((....)).)))) | 52.2 | -25.1
37 | GGAGACGAAAGTCGTTCC ((((((....)))..))) | 36.7 | -11.8
38 | GCAGCTCCGAAAGGATGC (((..(((....)))))) | 41.5 | -16.2
39 | GCCAAGCGAAAGCTTAGC ((.((((....)))).)) | 48.9 | -17.6
40 | GATCCCTACGGGATC ((((((...)))))) | 67.9 | -32.5
41 | GAGGGGGGAAACCTCCTC ((((.((....)).)))) | 51.4 | -33.7
42 | GATCCCATAGGGGATC ((((((....)))))) | 60.4 | -32.9
43 | GCCAGGCGAAAGCCATGC ((..(((....)))..)) | 42.3 | -13.6
44 | GAATTCGGAAACGGATTC ((((.((....)).)))) | 45.4 | -36.2
45 | GCGGACGAAAGTCACGC ((((((....))).))) | 64.8 | -20.9
46 | GATTGGCGAAAGCCGATC (((.(((....))).))) | 56.8 | -25.8
